From ChEMBL document CHEMBL4387710, “Fragment-Based Discovery of an Apolipoprotein E4 (apoE4) Stabilizer” (J Med Chem, 2019)
Calls of active or inactive are those of the source. The rule behind the calls is not given here.

What was measured:
[1] = Binding affinity to N-terminal thrombin-recognition site-fused His6-tagged human apolipoprotein E4 N-terminal domain without leader sequence (1 to 164 residues) expressed in Escherichia coli BL21-(DE3)-T1R cells by 13C-HSQC NMR spectroscopy
Homo sapiens [2] = species: Homo sapiens; assay: Binding affinity to full-length human recombinant C-terminal FLAG/His-tagged apolipoprotein E4 expressed in HEK293-6E cells assessed as breakdown of DMPG liposomes at 500 uM after 30 mins by dynamic light scattering analysis; type: cell-based
Procedure, shortened: (§1)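 DMPG liposome breakdown assay: large DMPG liposomes incubated with apoE protein (N-terminal domain, or full-length wild-type from mammalian cells). Breakdown into smaller discoidal complexes is read as a fall in light-scattering intensity. Liposomes alone serve as control. Compound is tested as a dose series covering 15.6 to 500 μM.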

[3] = (§2) Binding affinity to N-terminal thrombin-recognition site-fused His6-tagged human apolipoprotein E4 N-terminal domain without leader sequence (1 to 164 residues) expressed in Escherichia coli BL21-(DE3)-T1R cells by surface plasmon resonance analysis
Homo sapiens [4] = species: Homo sapiens; assay: as §2, with “cells assessed as breakdown of DMPG liposomes at 500 uM after 30 mins” for “cells”, “dynamic light scattering” for “surface plasmon resonance”; procedure, shortened: as §1
[5] = Binding affinity to full-length human recombinant C-terminal FLAG/His-tagged apolipoprotein E3 expressed in HEK293-6E cells by surface plasmon resonance assay
[6] = Binding affinity to full-length human recombinant C-terminal FLAG/His-tagged apolipoprotein E4 expressed in HEK293-6E cells by surface plasmon resonance assay
Homo sapiens [7] = species: Homo sapiens; assay: (§3) Binding affinity to human recombinant full-length N-terminal thrombin-recognition site-fused His6-tagged apolipoprotein E3 (1 to 299 residue) F257A/W246R/V269A/L279Q/V287E mutant expressed in Escherichia coli BL21-(DE3)-T1R cells assessed as change in melting temperature at 5 mM incubated for 15 mins by SYPRO orange dye-based thermal shift assay
Procedure, shortened: (§4)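 Thermal shift assay: compound added at 5 mM to full-length mutant apoE protein (apoE4 or apoE3). Stabilization is reported as the shift in melting temperature, in degrees.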

Homo sapiens [8] = species: Homo sapiens; assay: as §3, with “apolipoprotein E4” for “apolipoprotein E3”; procedure, shortened: as §4
[9] = Solubility of the compound in PBS by NMR method; type: physicochemical
Astrocyte [10] = assay: Cytotoxicity against human induced pluripotent stem cell-derived astrocytes harboring apolipoprotein E4/4 assessed as effect on cell viability at 12.5 uM to 100 uM preincubated for 1 hr followed by TNFalpha/IL-1beta/IFNgamma stimulation and measured after 24 hrs by CellTiter-Glo luminescent cell viability assay; type: cell-based
Homo sapiens [11] = species: Homo sapiens; assay: as §3, with “apolipoprotein E4” for “apolipoprotein E3”, “at 1” for “at 5”
Astrocyte [12] = assay: Antineuroinflammatory activity in human induced pluripotent stem cell-derived astrocytes harboring apolipoprotein E4/4 assessed reduction in TNFalpha/IL-1beta/IFNgamma-stimulated IL-6 secretion preincubated for 1 hr followed by TNFalpha/IL-1beta/IFNgamma stimulation and measured after 24 hrs; type: functional, cell-based
Astrocyte [13] = assay: Antineuroinflammatory activity in human induced pluripotent stem cell-derived astrocytes harboring apolipoprotein E4/4 assessed reduction in TNFalpha/IL-1beta/IFNgamma-stimulated IL-8 secretion preincubated for 1 hr followed by TNFalpha/IL-1beta/IFNgamma stimulation and measured after 24 hrs; type: functional, cell-based

CC(C)(O)c1ccc(-c2cc(Cl)cc(C3(C(=N)N)CCC3)c2)cc1
Kd [1]: 30 µM

N=C(N)C1(c2cccc(Cl)c2)CCC1
Activity (Homo sapiens [2]): Active
Kd [3]: 205 µM
Activity (Homo sapiens [4]): Active
Kd [5]: 890 µM
Kd [6]: 233 µM
ΔTm (Homo sapiens [7]): 0.5 °C
Kd [1]: 900 µM
ΔTm (Homo sapiens [8]): 4 °C
solubility [9]: ≥ 500 µM

CC(=O)NCc1ccc(-c2cc(Cl)cc(C3(C(=N)N)CCC3)c2)cc1
Kd [1]: 20 µM

CCNS(=O)(=O)c1ccc(-c2cc(Cl)cc(C3(C(=N)N)CCC3)c2)cc1
Kd [1]: 20 µM

N=C(N)C1(c2cc(Cl)cc(-c3ccccc3)c2)CCC1
Kd [1]: 230 µM

CN(C)CCNC(=O)c1ccc(-c2cc(Cl)cc(C3(C(=N)N)CCC3)c2)cc1
Activity (Astrocyte [10]): Non-Toxic
ΔTm (Homo sapiens [11]): 4 °C
Kd [1]: < 5 µM
Activity (Astrocyte [12]): Dose-dependent effect
Activity (Astrocyte [13]): Dose-dependent effect

N=C(N)C1(c2cc(Cl)cc(-c3ccc(CO)c(Cl)c3)c2)CCC1
Kd [1]: 8 µM

N=C(N)C1(c2cc(Cl)cc(-c3ccc(CN)cc3)c2)CCC1
Kd [1]: < 5 µM
